Experiments:
[1] = biological target: Adenosine receptors; A1 & A3 (Homo sapiens) (UniProt P30542+P0DMS8); experiment: Selectivity ratio of Ki for human adenosine A1 receptor to Ki for human adenosine A3 receptor
Summary of the method: (§1)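 Ratios of Ki values from displacement assays in CHO cells (3 h, room temperature). The hA1 Ki ([3H]CCPA) or the hA2A Ki ([3H]NECA) was divided by the hA3 Ki ([3H]HEMADO). Each Ki is a geometric mean of n = 3–6.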

Homo sapiens [2] = organism: Homo sapiens; experiment: Selectivity ratio of Ki for human adenosine A2A receptor to Ki for human adenosine A3 receptor; summary of the method: as §1
Adenosine receptor A3 = biological target: T1, Adenosine receptor A3 (Homo sapiens, UniProt P0DMS8); experiment: Displacement of [3H]-HEMADO from human adenosine A3 receptor expressed in CHO cells after 3 hrs by topcount scintillation counting analysis; type: cell-based
T1 sequence (P0DMS8 whole entry): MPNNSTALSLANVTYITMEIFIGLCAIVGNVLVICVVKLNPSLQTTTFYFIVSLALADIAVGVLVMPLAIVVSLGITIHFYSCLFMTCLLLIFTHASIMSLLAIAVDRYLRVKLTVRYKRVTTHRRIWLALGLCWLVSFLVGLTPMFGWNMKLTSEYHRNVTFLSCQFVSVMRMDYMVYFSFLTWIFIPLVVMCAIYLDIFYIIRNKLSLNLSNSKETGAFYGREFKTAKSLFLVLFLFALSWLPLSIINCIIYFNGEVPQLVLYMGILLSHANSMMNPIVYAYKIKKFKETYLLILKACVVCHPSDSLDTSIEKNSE
Summary of the method: (§2)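 Radioligand binding to membranes from CHO cells expressing the human receptor, run for 3 h at room temperature. Radioligands were [3H]CCPA for hA1, [3H]NECA for hA2A and [3H]HEMADO for hA3. Nonspecific binding was defined with 1 mM theophylline (hA1) or 100 µM R-PIA (hA2A, hA3). Bound ligand was separated by GF/B filtration and counted. Ki came from nonlinear fitting of competition curves using Cheng-Prusoff, as geometric means of n = 3–6 with 95% CI.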

Adenosine receptor A2b = biological target: T2, Adenosine receptor A2b (Homo sapiens, UniProt P29275); experiment: Antagonist activity at human adenosine A2B receptor expressed in CHO cells assessed as inhibition of NECA-induced adenylyl cyclase activity after 20 mins in presence of [alpha-32P]ATP; type: functional, cell-based
T2 sequence (P29275 whole entry): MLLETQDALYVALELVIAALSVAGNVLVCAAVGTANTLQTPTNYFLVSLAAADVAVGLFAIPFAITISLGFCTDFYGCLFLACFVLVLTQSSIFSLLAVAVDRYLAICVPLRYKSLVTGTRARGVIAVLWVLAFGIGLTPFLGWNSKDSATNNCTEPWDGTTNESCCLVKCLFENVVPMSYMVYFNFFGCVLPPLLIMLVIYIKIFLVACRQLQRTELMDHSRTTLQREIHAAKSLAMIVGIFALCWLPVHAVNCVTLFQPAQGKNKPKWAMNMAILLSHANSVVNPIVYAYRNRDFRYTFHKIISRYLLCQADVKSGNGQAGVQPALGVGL
Summary of the method: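 Membranes from CHO cells transfected with the human A2B receptor were incubated for 20 min with 100 nM NECA, 150,000 cpm [α-32P]ATP and test compound at several concentrations. The incubation mixture contained no EGTA and no NaCl. Ki was derived from concentration-dependent inhibition of NECA-stimulated adenylyl cyclase activity (n = 3–6).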

Adenosine receptor A2a = Adenosine receptor A2a (Homo sapiens, UniProt P29274); experiment: Displacement of [3H]-NECA from human adenosine A2A receptor expressed in CHO cells after 3 hrs by topcount scintillation counting analysis; type: cell-based; summary of the method: as §2
Chain of Adenosine receptor A2a (P29274 whole entry): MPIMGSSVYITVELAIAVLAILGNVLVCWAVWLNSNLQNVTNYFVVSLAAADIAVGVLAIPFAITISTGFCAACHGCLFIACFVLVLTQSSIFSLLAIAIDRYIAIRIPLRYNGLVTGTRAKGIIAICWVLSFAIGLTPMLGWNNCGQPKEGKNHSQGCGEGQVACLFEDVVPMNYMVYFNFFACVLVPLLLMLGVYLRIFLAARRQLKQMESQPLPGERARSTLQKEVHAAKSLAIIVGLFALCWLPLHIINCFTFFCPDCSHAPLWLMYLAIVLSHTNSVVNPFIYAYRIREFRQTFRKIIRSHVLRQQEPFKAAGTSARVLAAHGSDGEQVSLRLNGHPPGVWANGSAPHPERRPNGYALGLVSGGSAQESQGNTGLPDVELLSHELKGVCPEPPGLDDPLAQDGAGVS

Adenosine receptor A1 = biological target: T3, Adenosine receptor A1 (Homo sapiens, UniProt P30542); experiment: Displacement of [3H]-CCPA from human adenosine A1 receptor expressed in CHO cells after 3 hrs by topcount scintillation counting analysis; type: cell-based; summary of the method: as §2
T3 sequence (P30542 whole entry): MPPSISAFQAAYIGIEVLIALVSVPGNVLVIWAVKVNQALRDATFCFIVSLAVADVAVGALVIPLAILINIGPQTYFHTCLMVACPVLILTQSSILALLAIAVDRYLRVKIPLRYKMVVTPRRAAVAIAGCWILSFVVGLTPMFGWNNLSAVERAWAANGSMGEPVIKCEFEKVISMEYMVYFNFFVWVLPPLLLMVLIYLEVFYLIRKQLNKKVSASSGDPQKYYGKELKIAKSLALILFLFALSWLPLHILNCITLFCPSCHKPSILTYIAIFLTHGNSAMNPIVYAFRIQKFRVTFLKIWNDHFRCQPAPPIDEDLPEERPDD

Homo sapiens [3] = organism: Homo sapiens; experiment: Selectivity ratio of Ki for human adenosine A3 receptor to Ki for human adenosine A2A receptor
Homo sapiens [4] = organism: Homo sapiens; experiment: Selectivity ratio of Ki for human adenosine A1 receptor to Ki for human adenosine A2A receptor

Compound	Ratio Ki [1]	Ratio Ki (Homo sapiens [2])	Ki (Adenosine receptor A3)	Ki (Adenosine receptor A2b)	Ki (Adenosine receptor A2a)	Ki (Adenosine receptor A1)	Ratio Ki (Homo sapiens [3])	Ratio Ki (Homo sapiens [4])
O=C(Cc1ccccc1)Nc1nc(Cl)c2cn(CCc3ccccc3)nc2n1	0.5	0.7	11.4 µM	> 20 µM	8.6 µM	6.5 µM	–	–
O=C(c1ccccc1)N(C(=O)c1ccccc1)c1nc(Cl)c2cn(CCc3ccccc3)nc2n1	> 34.5	2	2.9 µM	> 20 µM	5.4 µM	> 100 µM	–	–
CC(C)(C)Cn1cc2c(Cl)nc(NC(=O)Cc3ccccc3)nc2n1	2.9	2.1	10.9 µM	> 20 µM	23.6 µM	31.9 µM	–	–
O=C(Nc1nc(Cl)c2cn(CCc3ccccc3)nc2n1)c1ccc(F)cc1	0.02	0.02	> 100 µM	> 20 µM	2.06 µM	2.7 µM	> 50	–
Cn1cc2c(Cl)nc(N(C(=O)c3ccccc3)C(=O)c3ccccc3)nc2n1	> 8.4	2.4	7.1 µM	> 20 µM	17.5 µM	> 60 µM	–	–
Cn1cc2c(Cl)nc(NC(=O)c3ccc(C(F)(F)F)cc3)nc2n1	> 2.9	0.7	33.5 µM	> 20 µM	25.6 µM	> 100 µM	–	–
CC(C)(C)Cn1cc2c(Cl)nc(NC(=O)c3ccccc3)nc2n1	0.3	0.1	30.3 µM	≥ 10 µM	3.5 µM	11 µM	–	–
CC(C)(C)Cn1cc2c(Cl)nc(N)nc2n1	–	> 0.6	> 60 µM	> 10 µM	4.1 µM	12 µM	–	–
CC(C)n1cc2c(Cl)nc(NC(=O)c3ccccc3)nc2n1	1.5	0.3	12.8 µM	> 20 µM	4.6 µM	19.6 µM	–	–
CC(C)n1cc2c(Cl)nc(N(C(=O)c3ccccc3)C(=O)c3ccccc3)nc2n1	1.1	0.1	6.7 µM	> 20 µM	0.8 µM	7.9 µM	8	9.9
CC(C)n1cc2c(Cl)nc(NC(=O)Cc3ccccc3)nc2n1	0.07	0.17	27.1 µM	> 10 µM	4.7 µM	1.9 µM	–	–
CCOC(=O)c1nc(NC(=O)c2ccc(C)cc2)nc2nn(CC(C)(C)C)cc12	> 111	> 111	0.9 µM	> 20 µM	> 100 µM	> 100 µM	–	–
O=C(Nc1nc(Cl)c2cn(CCc3ccccc3)nc2n1)c1ccccc1	0.4	0.3	8.6 µM	> 20 µM	3.1 µM	3.8 µM	–	–
Cn1cc2c(Cl)nc(NC(=O)c3ccc(F)cc3)nc2n1	> 3.1	0.6	31.9 µM	> 20 µM	20.5 µM	> 100 µM	–	–
CC(C)n1cc2c(Cl)nc(NC(=O)c3ccc(C(F)(F)F)cc3)nc2n1	1.3	0.2	10.3 µM	> 20 µM	2.7 µM	13.8 µM	–	–

Source: ChEMBL document CHEMBL3112554, “Discovery of simplified N²-substituted pyrazolo[3,4-d]pyrimidine derivatives as novel adenosine receptor antagonists: efficient synthetic approaches, biological evaluations and molecular docking studies” (Bioorg Med Chem, 2014)
